# Experimental data: ChEMBL document CHEMBL2163221, “Discovery of a potential anti-ischemic stroke agent: 3-pentylbenzo[c]thiophen-1(3H)-one” (J Med Chem, 2012)
# pIC50: −log10 of the molar value. Calls of active or inactive are those of the source. No cut-off for these calls is given here.
# Tests used:
# [1] = test system: Platelet; assay: Inhibition of arachidonic acid-induced platelet aggregation in rabbit platelet rich plasma at 0.1 mM by Born's turbidimetric method; assay type: functional; details: Oryctolagus cuniculus
# How it was run: (§1)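 Rabbit carotid blood in 3.8% sodium citrate (9:1); PRP by 500g spin for 10 min, PPP by a further 3000g spin for 10 min. PRP was preincubated in duplicate for 5 min at 37 °C with vehicle or agent (0.1, 0.2, 0.4, 0.8, 1.6 mM). Aggregation was triggered by ADP (10 μM final) or AA (1 mM), and maximal light transmission was read within 5 min, within 3 h of collection. Inhibition % = 100 × (1 − treated/control); IC50 was calculated.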
# [2] = test system: Rattus norvegicus; assay: Anticerebral ischemic activity in Sprague-Dawley rat middle cerebral artery occlusion model assessed as reduction in neurological deficit score at 3 mg/kg, ig for 7 consecutive days by Longa's method; assay type: functional; parameters: scale not given: the % may be the effect or the level left; details: route intragastric
# How it was run: (§2)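 SD rats were dosed orally in normal saline for 7 days before ischemia (n = 12/group). They were anesthetized ip with 350 mg/kg chloral hydrate and given MCAO with a silicone-tipped 4-0 nylon suture for 2 h, then reperfusion. Occlusion was confirmed as >80% CBF drop by laser Doppler, with core temperature held at 37 °C. Deficits were scored blinded by modified Longa's method 24 h after reperfusion.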
# [3] = test system: Rattus norvegicus; assay: Antithrombotic activity in Sprague-Dawley rat arteriovenous shunt model assessed as reduction of thrombus wet weight at 3 mg/kg, po qd for 5 consecutive days; assay type: functional; parameters: scale not given: the % may be the effect or the level left
# How it was run: (§3)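 Male SD rats were dosed by gavage in saline daily for 5 days (n = 12/group). An A-V shunt linked the right carotid artery to the left jugular vein: a saline-filled 14 cm polyethylene tube holding 6 cm of four braided silk threads. After 15 min of flow, the threads were weighed wet, then dried 6 h at room temperature and reweighed, less the pre-experiment thread weight.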
# [4] = test system: Rattus norvegicus; assay: Antithrombotic activity in Sprague-Dawley rat arteriovenous shunt model assessed as reduction of thrombus dry weight at 3 mg/kg, po qd for 5 consecutive days; assay type: functional; parameters: scale not given: the % may be the effect or the level left; how it was run: as §3
# [5] = test system: Platelet; assay: Inhibition of arachidonic acid-induced platelet aggregation in rabbit platelet rich plasma by Born's turbidimetric method; assay type: functional; details: Oryctolagus cuniculus; how it was run: as §1
# [6] = test system: Rattus norvegicus; assay: Anticerebral ischemic activity in Sprague-Dawley rat middle cerebral artery occlusion model assessed as reduction in infarct size in brain at 3 mg/kg, ig for 7 consecutive days by TTC assay; assay type: functional; parameters: scale not given: the % may be the effect or the level left; details: route intragastric
# How it was run: (§4)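 SD rats, chloral hydrate 350 mg/kg ip anaesthesia; right MCA occluded 2 h by silicone-tipped 4-0 nylon filament via ECA into ICA (>80% CBF drop by laser Doppler, 37 ± 0.5 °C), then reperfusion. Dosed in normal saline orally daily 7 days before ischemia. At 24 h, 2-mm coronal slices stained 2% TTC 30 min 37 °C; infarct area as % of whole brain; n = 6.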
# [7] = test system: Rattus norvegicus; assay: Antioxidant activity in Sprague-Dawley rat middle cerebral artery occlusion model assessed as increase in glutathione level in brain at 3 mg/kg, ig for 7 consecutive days; assay type: functional; details: route intragastric
# How it was run: (§5)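 Rats pretreated orally in saline for 7 days underwent 2 h MCAO with reperfusion. At 24 h brains were removed, rinsed in cold 0.9% saline, blotted and stored at −70 °C. After protein quantification, GSH, SOD activity and MDA were measured with commercial kits; n = 12/group.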
# [8] = test system: Rattus norvegicus; assay: Antioxidant activity in Sprague-Dawley rat middle cerebral artery occlusion model assessed as decrease in malondialdehyde level in brain at 3 mg/kg, ig for 7 consecutive days; assay type: functional; parameters: scale not given: the % may be the effect or the level left; details: route intragastric; how it was run: as §5
# [9] = test system: Platelet; assay: Inhibition of adenosine diphosphate-induced platelet aggregation in rabbit platelet rich plasma at 0.1 mM by Born's turbidimetric method; assay type: functional; details: Oryctolagus cuniculus; how it was run: as §1
# [10] = test system: PC-12; assay: Antioxidant activity in rat PC12 cells assessed as inhibition of hydrogen peroxide induced cytotoxicity at 10 uM treated for 2 hrs prior to H2O2 challenge measured after 1 hr by MTT assay (reference value: 52.45%); assay type: functional; parameters: scale not given: the % may be the effect or the level left
# [11] = test system: PC-12; assay: Antioxidant activity in rat PC12 cells assessed as inhibition of hydroxyl radical-induced cytotoxicity at 10 uM treated for 2 hrs prior to H2O2/Fe+ challenge measured after 1 hr by MTT assay (reference value: 61.95%); assay type: functional; parameters: scale not given: the % may be the effect or the level left
# [12] = test system: Plasma; assay: Anticoagulant activity in rabbit plasma assessed as length of activated partial thromboplastin time; assay type: functional, cell-free; details: Oryctolagus cuniculus
# [13] = test system: Rattus norvegicus; assay: Antioxidant activity in Sprague-Dawley rat middle cerebral artery occlusion model assessed as increase in superoxide dismutase activity at 3 mg/kg, ig for 7 consecutive days; assay type: functional; details: route intragastric; how it was run: as §5
# [14] = test system: Rattus norvegicus; assay: Anticerebral ischemic activity in Sprague-Dawley rat middle cerebral artery occlusion model assessed as reduction of water content in brain at 3 mg/kg, ig for 7 consecutive days; assay type: functional, organism-based; parameters: dose 3 mg/kg
# How it was run: (§6)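 Rats given oral saline-vehicle pretreatment for 7 days underwent 2 h suture MCAO plus reperfusion. At 24 h the animals were decapitated and brains weighed wet, then dried at 105 °C for 24 h. Water % = (wet − dry)/wet × 100; n = 6/group.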
# [15] = test system: Platelet; assay: Inhibition of adenosine diphosphate-induced platelet aggregation in rabbit platelet rich plasma by Born's turbidimetric method; assay type: functional; details: Oryctolagus cuniculus; how it was run: as §1
# [16] = test system: Platelet; assay: Ratio of edaravone to compound for adenosine diphosphate-induced platelet aggregation in rabbit platelet rich plasma at 0.1 mM; assay type: functional, Oryctolagus cuniculus
# [17] = test system: Rattus norvegicus; assay: Antioxidant activity in Sprague-Dawley rat middle cerebral artery occlusion model assessed as decrease in malondialdehyde level in brain at 30 mg/kg, ig for 7 consecutive days; assay type: functional; parameters: scale not given: the % may be the effect or the level left; details: route intragastric; how it was run: as §5
# [18] = test system: Rattus norvegicus; assay: Anticerebral ischemic activity in Sprague-Dawley rat middle cerebral artery occlusion model assessed as reduction in neurological deficit score at 90 mg/kg, ig for 7 consecutive days by Longa's method; assay type: functional; parameters: scale not given: the % may be the effect or the level left; details: route intragastric; how it was run: as §2
# [19] = test system: Platelet; assay: Ratio of aspirin to compound for adenosine diphosphate-induced platelet aggregation in rabbit platelet rich plasma at 0.1 mM; assay type: functional, Oryctolagus cuniculus
# [20] = test system: Rattus norvegicus; assay: Antithrombotic activity in Sprague-Dawley rat arteriovenous shunt model assessed as reduction of thrombus wet weight at 30 mg/kg, po qd for 5 consecutive days; assay type: functional; parameters: scale not given: the % may be the effect or the level left; how it was run: as §3
# [21] = test system: Rattus norvegicus; assay: Antithrombotic activity in Sprague-Dawley rat arteriovenous shunt model assessed as reduction of thrombus dry weight at 90 mg/kg, po qd for 5 consecutive days; assay type: functional; parameters: scale not given: the % may be the effect or the level left; how it was run: as §3
# [22] = test system: Rattus norvegicus; assay: Antioxidant activity in Sprague-Dawley rat middle cerebral artery occlusion model assessed as increase in glutathione level in brain at 90 mg/kg, ig for 7 consecutive days; assay type: functional; details: route intragastric; how it was run: as §5
# [23] = test system: Rattus norvegicus; assay: Anticerebral ischemic activity in Sprague-Dawley rat middle cerebral artery occlusion model assessed as reduction in infarct size in brain at 90 mg/kg, ig for 7 consecutive days by TTC assay; assay type: functional; parameters: scale not given: the % may be the effect or the level left; details: route intragastric; how it was run: as §4
# [24] = test system: Rattus norvegicus; assay: Antioxidant activity in Sprague-Dawley rat middle cerebral artery occlusion model assessed as decrease in malondialdehyde level in brain at 90 mg/kg, ig for 7 consecutive days; assay type: functional; parameters: scale not given: the % may be the effect or the level left; details: route intragastric; how it was run: as §5
# [25] = test system: Rattus norvegicus; assay: Antithrombotic activity in Sprague-Dawley rat arteriovenous shunt model assessed as reduction of thrombus dry weight at 30 mg/kg, po qd for 5 consecutive days; assay type: functional; parameters: scale not given: the % may be the effect or the level left; how it was run: as §3
# [26] = test system: Rattus norvegicus; assay: Anticerebral ischemic activity in Sprague-Dawley rat middle cerebral artery occlusion model assessed as reduction in loss of hippocampal neurons at 90 mg/kg, ig for 7 consecutive days by hematoxylin-eosin staining; assay type: functional, organism-based; parameters: dose 90 mg/kg
# How it was run: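 Rats dosed ig in saline for 7 days before 2 h MCAO/reperfusion. Brain tissue sections from the ischemic side were stained with hematoxylin–eosin and examined at ×200 for hippocampal neuron loss; n = 6/group.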
# [27] = test system: Rattus norvegicus; assay: Anticerebral ischemic activity in Sprague-Dawley rat middle cerebral artery occlusion model assessed as reduction in neurological deficit score at 30 mg/kg, ig for 7 consecutive days by Longa's method; assay type: functional; parameters: scale not given: the % may be the effect or the level left; details: route intragastric; how it was run: as §2
# [28] = test system: Rattus norvegicus; assay: Antioxidant activity in Sprague-Dawley rat middle cerebral artery occlusion model assessed as increase in superoxide dismutase activity at 30 mg/kg, ig for 7 consecutive days; assay type: functional; details: route intragastric; how it was run: as §5
# [29] = test system: Rattus norvegicus; assay: Anticerebral ischemic activity in Sprague-Dawley rat middle cerebral artery occlusion model assessed as reduction in infarct size in brain at 30 mg/kg, ig for 7 consecutive days by TTC assay; assay type: functional; parameters: scale not given: the % may be the effect or the level left; details: route intragastric; how it was run: as §4
# [30] = test system: Rattus norvegicus; assay: Antioxidant activity in Sprague-Dawley rat middle cerebral artery occlusion model assessed as increase in superoxide dismutase activity at 90 mg/kg, ig for 7 consecutive days; assay type: functional; details: route intragastric; how it was run: as §5
# [31] = test system: Platelet; assay: Ratio of 3-nbutylphthalide to compound for adenosine diphosphate-induced platelet aggregation in rabbit platelet rich plasma at 0.1 mM; assay type: functional, Oryctolagus cuniculus
# [32] = test system: Rattus norvegicus; assay: Anticerebral ischemic activity in Sprague-Dawley rat middle cerebral artery occlusion model assessed as reduction of water content in brain at 30 mg/kg, ig for 7 consecutive days; assay type: functional, organism-based; parameters: dose 30 mg/kg; how it was run: as §6
# [33] = test system: Rattus norvegicus; assay: Antithrombotic activity in Sprague-Dawley rat arteriovenous shunt model assessed as reduction of thrombus wet weight at 90 mg/kg, po qd for 5 consecutive days; assay type: functional; parameters: scale not given: the % may be the effect or the level left; how it was run: as §3
# [34] = test system: Rattus norvegicus; assay: Anticerebral ischemic activity in Sprague-Dawley rat middle cerebral artery occlusion model assessed as reduction of water content in brain at 90 mg/kg, ig for 7 consecutive days; assay type: functional, organism-based; parameters: dose 90 mg/kg; how it was run: as §6
# [35] = test system: Platelet; assay: Ratio of 3-nbutylphthalide to compound for arachidonic acid-induced platelet aggregation in rabbit platelet rich plasma at 0.1 mM; assay type: functional, Oryctolagus cuniculus
structure (smiles),measurement,setting,value
CC1=NN(c2ccccc2)C(=O)C1 [EDARAVONE],inhibition at 100 µM,[1],36.1%
same,Activity,[2],34.46%
same,Activity,[3],36.14%
same,Activity,[4],30.08%
same,pIC50,[5],3.60
same,Activity,[6],37.31%
same,Activity,[7],58.33%
same,Activity,[8],28.52%
same,inhibition at 100 µM,[9],11.5%
same,Activity,[10],78.05%
same,Activity,[11],83.3%
same,Activity,[12],inactive
same,Activity,[13],34.2%
same,Activity,[14],Active
same,pIC50,[15],3.07
CCCCCC1SC(=O)c2ccccc21 (racemic),inhibition at 100 µM,[1],35.2%
same,pIC50,[5],3.68
same,Ratio,[16],1.36
same,Activity,[17],23.66%
same,Activity,[18],37.45%
same,inhibition at 100 µM,[9],15.6%
same,Ratio,[19],1.45
same,Activity,[10],77.23%
same,Activity,[20],27.35%
same,Activity,[21],43.33%
same,Activity,[11],86.08%
same,Activity,[12],inactive
same,Activity,[22],82.67%
same,Activity,[23],59.62%
same,Activity,[24],40.9%
same,Activity,[25],32.85%
same,Activity,[26],Active
same,Activity,[27],25.09%
same,Activity,[28],25.87%
same,Activity,[29],35.5%
same,Activity,[30],39.77%
same,Ratio,[31],1.65
same,pIC50,[15],3.38
same,Activity,[32],inactive
same,Activity,[33],39.7%
same,Activity,[34],Active
same,Ratio,[35],2.02
CCCCCCC1SC(=O)c2ccccc21 (racemic),pIC50,[5],3.08
same,pIC50,[15],3.10
CCCC1SC(=O)c2ccccc21 (racemic),pIC50,[5],3.40
same,pIC50,[15],< 3.00
O=C1SC(Cc2ccccc2)c2ccccc21 (racemic),pIC50,[5],< 3.00
same,pIC50,[15],< 3.00
